Data on 24 molecules can be found in ChEMBL document CHEMBL4138245, “Design and synthesis of novel quinacrine-[1,3]-thiazinan-4-one hybrids for their anti-breast cancer activity” (Eur J Med Chem, 2018).

Activity calls are given as the source filed them. No cut-off for these calls is given here.

Test [1] concerns MDA-MB-468. Description: Antiproliferative activity against human MDA-MB-468 cells after 48 hrs by SRB assay. The test is classed as functional, cell-based. The conditions noted are these: MDA-MB-468, 48 h. The essentials: (§1)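 SRB assay: 5,000-10,000 cells/well plated, 24 h at 37 °C/5% CO2 before drug; seven concentrations from 100 μM down (two- to ten-fold serial dilutions, DMSO ≤0.1% final) for 48 h; TCA fixation (10% final, 60 min, 4 °C), 0.4% SRB in 1% acetic acid, solubilized in 10 mM Tris base, absorbance 515-564 nm; growth = (Ti−Tz)/(C−Tz)×100; IC50 from sigmoidal variable-slope fit; triplicates, ≥2 independent experiments.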
(In SRB staining, fixed cells bind dye roughly in proportion to their protein.)

The subject of test [2] is MDA-MB-231. Description: Antiproliferative activity against human MDA-MB-231 cells after 48 hrs by SRB assay. The format is functional, cell-based. As to conditions: MDA-MB-231, 48 h. In outline: as §1
In test [3] the test system is MCF7. Description: Antiproliferative activity against human MCF7 cells after 48 hrs by SRB assay. As to conditions: MCF7, 48 h. The test is classed as functional, cell-based. The essentials:
as §1

For test [4], the system named is 184B5. Description: Antiproliferative activity against human 184B5 cells after 48 hrs by SRB assay. The format is cell-based. As to conditions: 184B5, 48 h. In outline:
as §1

In test [5] the test system is MCF7. Description: Anticlonogenic activity against human MCF7 cells at 0.39 to 1.5 uM after 12 hrs by crystal violet staining based assay. The format is functional, cell-based. In outline:
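Clonogenic assay: 1000 cells/well seeded, treated after overnight attachment for 12 h, then medium replaced and cells grown until control colonies were large enough; colonies stained with crystal violet.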

In the case of `COc1ccc2nc3cc(Cl)ccc3c(NCCCN3C(=O)CCSC3c3ccc(Cl)cc3Cl)c2c1` (configuration not stated), the IC50 in test [1] worked out at 3.72 µM; in test [2] it was 3.07 µM; in test [3] it was 1.85 µM; in test [4], 4.28 µM.
The matching figures for `COc1ccc2nc3cc(Cl)ccc3c(NCCCN3C(=O)CCSC3c3ccccc3F)c2c1` (configuration not stated): 2.68 µM, 4.11 µM, 2.29 µM and 35.6 µM.
The matching figures for `COc1ccc2nc3cc(Cl)ccc3c(NCCCN3C(=O)CCSC3c3ccccc3Cl)c2c1` (configuration not stated): 19.9 µM, 10.8 µM, 15.3 µM and 69.6 µM.
The like results for `COc1ccc2nc3cc(Cl)ccc3c(NCCCN3C(=O)CCSC3c3c(Cl)cccc3Cl)c2c1` (configuration not stated) were, in that order, 1.29 µM, 7.54 µM, 4.41 µM and 3.84 µM.
Turning to `COc1ccc2nc3cc(Cl)ccc3c(NCCCN3C(=O)CCSC3c3ccccc3[N+](=O)[O-])c2c1` (configuration not stated), the IC50 in test [1] stood at 1.21 µM; in test [2], 0.77 µM; in test [3] it was 0.99 µM; in test [4] it was 1.83 µM.
The matching figures for `COc1ccc2nc3cc(Cl)ccc3c(NCCCN3C(=O)CCSC3c3ccc([N+](=O)[O-])cc3)c2c1` (configuration not stated): 9.41 µM, 4.68 µM, 7.04 µM and 19.5 µM.
Take `COc1ccc2nc3cc(Cl)ccc3c(NCCCN3C(=O)CCSC3c3c(F)cccc3Cl)c2c1` (configuration not stated): the IC50 was 5.19 µM in test [1], 3.44 µM in test [2], 4.31 µM in test [3] and 3.1 µM in test [4].
The matching figures for `COc1ccc2nc3cc(Cl)ccc3c(NCCCN3C(=O)CCSC3c3ccc(F)cc3F)c2c1` (configuration not stated): 3.79 µM, 4.54 µM, 3.39 µM and 5.08 µM.
For the molecule `CCN(CC)CCCC(C)Nc1ccnc2cc(Cl)ccc12` (configuration not stated) [CHLOROQUINE PHOSPHATE], the IC50 in test [1] was determined as 28.6 µM; in test [2], 22.5 µM; in test [3] it was 38.4 µM; in test [4], 76.1 µM.
The matching figures for `COc1ccc2nc3cc(Cl)ccc3c(NCCCN3C(=O)CCSC3c3ccco3)c2c1` (configuration not stated): 3.67 µM, 3.46 µM, 3.57 µM and 3.6 µM.
In the case of `COc1ccc2nc3cc(Cl)ccc3c(NCCCN3C(=O)CCSC3c3c(F)cccc3F)c2c1` (configuration not stated), the IC50 in test [1] turned out to be 3.2 µM; in test [2] it was 4.41 µM; in test [3] it was 3.81 µM; in test [4], 29.3 µM.
Turning to `COc1ccc2nc3cc(Cl)ccc3c(NCCCN3C(=O)CCSC3c3ccc(N(c4ccccc4)c4ccccc4)cc3)c2c1` (configuration not stated), the IC50 was 1.68 µM in test [1], 3.32 µM in test [2], 1.85 µM in test [3] and 3.11 µM in test [4].
The matching figures for `COc1ccc2nc3cc(Cl)ccc3c(NCCCN3C(=O)CCSC3c3ccc(C)cc3)c2c1` (configuration not stated): 6.97 µM, 4.87 µM, 5.52 µM and 5.66 µM.
Regarding `COc1ccc2nc3cc(Cl)ccc3c(NCCCN3C(=O)CCSC3c3ccccc3Br)c2c1` (configuration not stated), the IC50 in test [1] stood at 38.6 µM; in test [2], 40.1 µM; in test [3] it was 39.3 µM; in test [4], 15.6 µM.
For the molecule `COc1ccc2nc3cc(Cl)ccc3c(NCCCN3C(=O)CCSC3C3CCCCC3)c2c1` (configuration not stated), the IC50 came to 5.25 µM in test [1], 5.85 µM in test [2], 5.05 µM in test [3] and 7.71 µM in test [4].
Turning to `COc1ccc2nc3cc(Cl)ccc3c(NCCCN3C(=O)CCSC3c3ccccc3)c2c1` (configuration not stated), the IC50 in test [1] came out at 4.72 µM; in test [2] it was 4.07 µM; in test [3] it was 4.79 µM; in test [4] it was 9.32 µM.
As for `COc1ccc2nc3cc(Cl)ccc3c(NCCCN3C(=O)CCSC3c3ccc(N(C)C)cc3)c2c1` (configuration not stated), the IC50 turned out to be 3.56 µM in test [1], 2.63 µM in test [2], 3.09 µM in test [3] and 13.2 µM in test [4].
`COc1ccc2nc3cc(Cl)ccc3c(NCCCN3C(=O)CCSC3c3ccnc4ccccc34)c2c1` (configuration not stated): the IC50 in test [1] is 10.4 µM; in test [2], 7.48 µM; in test [3], 8.94 µM; in test [4], 27.1 µM.
The matching figures for `COc1ccc2nc3cc(Cl)ccc3c(NCCCN3C(=O)CCSC3c3ccc(Cl)cc3)c2c1` (configuration not stated): 4.43 µM, 3.53 µM, 3.4 µM and 5.02 µM.
With `COc1ccc2nc3cc(Cl)ccc3c(NCCCN3C(=O)CCSC3c3ccc(F)cc3)c2c1` (configuration not stated), the IC50 in test [1] amounted to 4.58 µM; in test [2], 5.36 µM; in test [3], 4.97 µM; in test [4] it was 28.2 µM.
With `COc1ccc2nc3cc(Cl)ccc3c(NCCCN3C(=O)CCSC3c3ccncc3)c2c1` (configuration not stated), the IC50 in test [1] amounted to 21.6 µM; in test [2], 10.8 µM; in test [3] it was 16.2 µM; in test [4] it was 14.6 µM.
The matching figures for `COc1ccc2nc3cc(Cl)ccc3c(NCCCN3C(=O)CCSC3c3ccc(Br)cc3)c2c1` (configuration not stated): 25.5 µM, 37.1 µM, 31.3 µM and 35.8 µM.
Turning to `CCN(CC)CCCC(C)Nc1c2ccc(Cl)cc2nc2ccc(OC)cc12` (configuration not stated) [QUINACRINE], the result in test [5] was Active. The IC50 in test [1] came to 3.96 µM; in test [2] it was 3.25 µM; in test [3], 4.19 µM; in test [4], 4.96 µM.
On to `COc1ccc2nc3cc(Cl)ccc3c(NCCCN3C(=O)CCSC3c3ccc[nH]3)c2c1` (configuration not stated), for which the IC50 in test [1] was determined as 4.87 µM; in test [2] it was 4.56 µM; in test [3] it was 1.66 µM; in test [4], 12.9 µM.

The IC50 is the concentration needed to halve the response being measured. A low value points to greater potency in that assay.
